Source: ChEMBL document CHEMBL1833967, “Bioassay-guided isolation of constituents of Piper sarmentosum using a mitochondrial transmembrane potential assay” (2011)

Key:
HL-60 = experiment: Inhibition of chymotrypsin-like activity of purified human 20S proteasome in HL60 cells using N-succinyl-Leu-Leu-Val-Tyr-AMC as substrate pre-incubated for 10 mins by fluorimetric assay; assay type: cell-based
Method in brief: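 Enzyme source was a proteasome fraction isolated from HL-60 human leukemia cells. […] Activity is reported as ED50 in μM.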

HT-29 [1] = experiment: Cytotoxicity against human HT-29 cells after 3 days by sulforhodamine B assay; assay type: functional; conditions: read-out: ED50 (the source's name)
HT-29 [2] = experiment: Induction of apoptosis in human HT-29 cells assessed reduction of mitochondrial membrane potential after 2 hrs by using JC1 staining by fluorescence cell-based assay; assay type: functional; conditions: HT-29, 2 h, read-out: ED50 (the source's name)

With `COc1cc(O)c2c(c1Cc1ccccc1O)O[C@H](c1ccccc1)CC2=O` the ED50 (HL-60) was greater than 20 µM, the EC50 (HT-29 [1]; Homo sapiens, HT-29, 72 h) was greater than 20 µM and the EC50 (HT-29 [2]) was 13.6 µM.
Work on `COc1c(Cc2ccccc2O)c(O)c2c(c1Cc1ccccc1O)O[C@H](c1ccccc1)CC2=O` yielded an ED50 (HL-60) of 3.45 µM, an EC50 (HT-29 [1]; Homo sapiens, HT-29, 72 h) greater than 20 µM and an EC50 (HT-29 [2]) of 1.6 µM.
Compound `CC(C)C[C@H](NC(=O)[C@H](Cc1ccccc1)NC(=O)c1cnccn1)B(O)O` [BORTEZOMIB] has an EC50 (HT-29 [1]; Homo sapiens, HT-29, 72 h) greater than 20 µM.
In the case of `O=C1C[C@@H](c2ccccc2)Oc2c(Cc3ccccc3O)c(O)c(Cc3ccccc3O)c(O)c21` [DICHAMANETIN], the ED50 (HL-60) is reported as greater than 20 µM and the EC50 (HT-29 [1]) is reported as greater than 20 µM.
`O=C1C[C@@H](c2ccccc2)Oc2cc(O)c(Cc3ccccc3O)c(O)c21` [ISOCHAMANETIN] was tested, and the ED50 (HL-60) was greater than 20 µM and the EC50 (HT-29 [1]; Homo sapiens, HT-29, 72 h) was greater than 20 µM.
For `CC(=O)O[C@H]1C(=O)[C@@]2(C)[C@H]([C@H](OC(=O)c3ccccc3)[C@]3(O)C[C@H](OC(=O)[C@H](O)[C@@H](NC(=O)c4ccccc4)c4ccccc4)C(C)=C1C3(C)C)[C@]1(OC(C)=O)CO[C@@H]1C[C@@H]2O` [PACLITAXEL], the EC50 (HT-29 [1]; Homo sapiens, HT-29, 72 h) was 0.006 µM.
`O=C1C[C@@H](c2ccccc2)Oc2cc(O)cc(O)c21` [PINOCEMBRIN] gave an ED50 (HL-60) of 2.87 µM and an EC50 (HT-29 [1]; Homo sapiens, HT-29, 72 h) greater than 20 µM.
Work on `CC(C)CNC(=O)/C=C/C=C/CCCCc1ccc2c(c1)OCO2` [PIPERCALLOSINE] yielded an ED50 (HL-60) greater than 20 µM, an EC50 (HT-29 [1]; Homo sapiens, HT-29, 72 h) greater than 20 µM and an EC50 (HT-29 [2]) of 4.6 µM.
Work on `O=C1C[C@@H](c2ccccc2)Oc2c(Cc3cc(Cc4cc(Cc5ccccc5O)ccc4O)ccc3O)c(O)c(Cc3ccccc3O)c(O)c21` [SARMENTOSUMIN A] yielded an ED50 (HL-60) greater than 20 µM and an EC50 (HT-29 [1]; Homo sapiens, HT-29, 72 h) greater than 20 µM.
In the case of `O=C1C[C@@H](c2ccccc2)Oc2c(Cc3ccccc3O)c(O)c(Cc3cc(Cc4cc(Cc5ccccc5O)ccc4O)ccc3O)c(O)c21` [SARMENTOSUMIN B], the ED50 (HL-60) is reported as greater than 20 µM and the EC50 (HT-29 [1]; Homo sapiens, HT-29, 72 h) is reported as greater than 20 µM.
`O=C1C[C@@H](c2ccccc2)Oc2c(Cc3ccccc3O)c(O)c(Cc3cc(Cc4cc(Cc5cc(Cc6ccccc6O)ccc5O)ccc4O)ccc3O)c(O)c21` [SARMENTOSUMIN C] gave an ED50 (HL-60) greater than 20 µM, an EC50 (HT-29 [1]; Homo sapiens, HT-29, 72 h) greater than 20 µM and an EC50 (HT-29 [2]) of 2.5 µM.
For `O=C1C[C@@H](c2ccccc2)Oc2c(Cc3cc(Cc4ccccc4O)ccc3O)c(O)c(Cc3cc(Cc4cc(Cc5ccccc5O)ccc4O)ccc3O)c(O)c21` [SARMENTOSUMIN D], the ED50 (HL-60) was greater than 20 µM and the EC50 (HT-29 [1]; Homo sapiens, HT-29, 72 h) was greater than 20 µM.
